Among the data in ChEMBL document CHEMBL4270578, “Synthesis and cytotoxic studies of novel 5-phenylisatin derivatives and their anti-migration and anti-angiogenic evaluation” (Eur J Med Chem, 2018) are viability, Activity and IC50 values, retold here.

The structures appear in SMILES notation.

In assay [1] the test system is K562. The assay is described as follows: Induction of apoptosis in human K562 cells assessed as viable cells at 300 nM after 48 hrs by Annexin V-FITC/propidium iodide staining-based flow cytometric analysis (reference value: 95.6%). Type of assay: functional. Particulars: K562, 48 h, read-out: Activity. For orientation: Flow cytometry measures light scatter and fluorescence of single cells or particles in a stream.

Assay [2] concerns K562. The assay is described as follows: Induction of apoptosis in human K562 cells assessed as early apoptotic cells at 30 nM after 48 hrs by Annexin V-FITC/propidium iodide staining-based flow cytometric analysis (reference value: 1.9%). The class given is functional.
Assay [3] has as its system K562. The assay is described as follows: Induction of apoptosis in human K562 cells assessed as early apoptotic cells at 30 nM after 12 hrs by Annexin V-FITC/propidium iodide staining-based flow cytometric analysis (reference value: 1.9%). Type of assay: functional.
The subject of assay [4] is K562. The assay is described as follows: Induction of apoptosis in human K562 cells assessed as early apoptotic cells at 30 nM after 6 hrs by Annexin V-FITC/propidium iodide staining-based flow cytometric analysis (reference value: 1.9%). The class given is functional.
Assay [5] deals with K562. The assay is described as follows: Induction of apoptosis in human K562 cells assessed as necrotic cells at 30 nM after 6 hrs by Annexin V-FITC/propidium iodide staining-based flow cytometric analysis (reference value: 0.1%). Type of assay: functional.
Assay [6] concerns K562. The assay is described as follows: Induction of apoptosis in human K562 cells assessed as late apoptotic cells at 300 nM after 48 hrs by Annexin V-FITC/propidium iodide staining-based flow cytometric analysis (reference value: 2.1%). Type of assay: functional.
The test system of assay [7] is K562. The assay is described as follows: Induction of apoptosis in human K562 cells assessed as late apoptotic cells at 300 nM after 6 hrs by Annexin V-FITC/propidium iodide staining-based flow cytometric analysis (reference value: 2.1%). The class given is functional.
A further assay concerns HepG2. The assay is described as follows: Antiproliferative activity against human HepG2 cells after 48 hrs by MTT assay. The class given is functional, cell-based. Particulars: HepG2, 48 h. Background: Tetrazolium assays rely on reduction of a dye to a coloured formazan, in cell work by metabolically active cells.
In the next assay the test system is HUVEC. The assay is described as follows: Antiangiogenic activity against HUVEC assessed as inhibition of tube formation after 12 hrs by microscopic analysis. Type of assay: functional, cell-based. Particulars: Homo sapiens. Put shortly: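 Matrigel (13.9 mg/mL) polymerized 30 min at 37 °C. HUVECs (1 × 10^5 cells/well) in Ham's F-12 + 10% FBS plated on the gel; after 40 min, DMSO or compound (10, 30, 100 nM) added. Incubated 12 h at 37 °C, 5% CO2; capillary-like tube formation photographed by microscopy.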

Assay [8] has as its system K562. The assay is described as follows: Induction of apoptosis in human K562 cells assessed as viable cells at 30 nM after 24 hrs by Annexin V-FITC/propidium iodide staining-based flow cytometric analysis (reference value: 95.8%). The class given is functional. Particulars: K562, 24 h, read-out: Activity.
For assay [9], the system named is K562. The assay is described as follows: Induction of apoptosis in human K562 cells assessed as necrotic cells at 30 nM after 24 hrs by Annexin V-FITC/propidium iodide staining-based flow cytometric analysis (reference value: 0.1%). Type of assay: functional.
In assay [10] the test system is K562. The assay is described as follows: Induction of apoptosis in human K562 cells assessed as late apoptotic cells at 300 nM after 24 hrs by Annexin V-FITC/propidium iodide staining-based flow cytometric analysis (reference value: 2.1%). Type of assay: functional.

The term IC50 denotes the concentration that inhibits the measured activity by half. Low readings indicate inhibition by little substance, high ones a need for much substance. `COc1ccc(CN2C(=O)C(=O)c3cc(-c4ccc(OC)cc4)ccc32)cc1`: in the assay with K562 [1], the viability at 0.3 µM is 4.7%. Besides, the Activity with K562 [2] came to 22.3%; with K562 [3] it was 3.1%; in the assay with K562 [4], 2.1%; in the assay on K562 [5], 0.1%; in the assay with K562 [6], 10%; in the assay with K562 [7] it was 3.8%. The Activity entry in the assay with HUVEC is “Dose-dependent effect”; in the assay with K562 [9] it was 0.4%; in the assay on K562 [10] it was 4.7%. Also, in the assay with HepG2, it took 0.05 µM to reach half-maximal inhibition (IC50). In addition, the viability at 0.03 µM in the assay with K562 [8] was 88.5%.
